The results in this text go back to ChEMBL document CHEMBL4513216, “Probing the Open Global Health Chemical Diversity Library for Multistage-Active Starting Points for Next-Generation Antimalarials” (ACS Infect Dis, 2020).

The series can be described thus: Toxicity liver stage against HepG2, at 10uM. Format: cell-based. Further details: test concentration 10 uM, cell line HepG2-A16-CD81EGFP. Particulars: human, HepG2-A16-CD81EGFP cells; read-out: INHIBITION
The method in brief:
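Uninfected HepG2-A16-CD81EGFP cells, 3 × 10^3 per well, 1536-well, plated on prespotted compound at 10 μM final, parasite-free screening media added to match infected plates; puromycin 10 μM positive, DMSO 0.5% negative; run in parallel with 48 h PbLuc assay at 37 °C, 5% CO2; viability by CellTiter-Glo luminescence, normalized to controls.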
On to `Cc1nccn1C1CCCN(C(=O)c2cc3c(F)cccc3[nH]2)C1` (stereo not drawn), for which the cytotoxicity at 10 µM came to 5.32%. To `CC(NC(=O)c1ccc2c(c1)OCC(=O)N2)c1ccccc1F` (stereo not drawn) belongs -4.42%; to `CCCn1ccnc1CN1CCCC(O)(CN(C)C)CC1` (stereo not drawn), 1.33%; to `CCC(=O)N1CCC(Cc2ccccc2-c2ccccc2F)(C(N)=O)C1` (stereo not drawn), -10.8%. As to `CCOC1Sc2nnc(C)n2N=C1c1ccc(Br)cc1` (stereo not drawn), the cytotoxicity at 10 µM was -2.92%. For `N#CC1(NC(=O)c2ccc(F)c(Br)c2)CCSC1` (stereo not drawn) the value was -7.08%.

For `CC(C)[C@H]1CN(c2cnccn2)C[C@@H]1NC(=O)C1(C#N)CCOCC1`, the cytotoxicity at 10 µM was -6.35%. For `Cc1nc(CN2CCN(C3CCOC3)Cc3cccnc32)cs1` (stereo not drawn) the value was 8.91%; for `Cc1nc(C2CCCN(C(=O)c3ccoc3)C2)no1` (stereo not drawn), -13.1%. To `CCc1noc(CN(C)C(=O)COc2cccc(Cl)c2C)n1` belongs 3.86%; to `CC(C)(NS(C)(=O)=O)c1nc(-c2ccc(F)c(F)c2)no1`, -1.49%; to `O=S(=O)(CC1CCCCO1)Nc1cc(F)ccc1-n1cccn1` (stereo not drawn), 7.71%. To `CNC(=O)C1CCCCN1C(=O)c1n[nH]c(=O)c2ccccc12` (stereo not drawn) belongs 0.0666%; to `CC1CCCN(CCCNC(=O)c2cn(C)nc2-c2cccnc2)C1` (stereo not drawn), -3.24%. For `COc1ccc(OC)c(C2c3c(n[nH]c3C)N=C3COC(=O)C32)c1` (stereo not drawn), the cytotoxicity at 10 µM is -11.3%.

With `CCCOCCN1CCC2(CC1)CC(c1ccccc1)C(=O)N2C` (stereo not drawn), the cytotoxicity at 10 µM came out at 38.1%. For `CNc1cc(C2CCCN2C(=O)c2ccc3oc(=O)n(C)c3c2)ccn1` (stereo not drawn) the value was 1.68%; for `CC(C)CC(O)C1CCN(C(=O)c2ccc(C(C)C)[nH]c2=O)CC1` (stereo not drawn), 3.25%. With `COCCn1ccc2c(C(=O)NCC3CCCO3)cccc21` (stereo not drawn), the cytotoxicity at 10 µM stood at 1.53%. To `CCN(Cc1ccncc1)c1cc(C2CCCNC2)nc(C)n1` (stereo not drawn) belongs -5.21%; to `CCN1CCN(c2ccccc2NC(=O)NCc2ccon2)CC1`, 10.4%; to `O=C(O)CSc1nnc(-c2ccn[nH]2)n1-c1ccccc1Cl`, 0.276%. For `Cc1ccc(CN(CCN(C)C)C(=O)Cc2cn3ccccc3n2)o1` the value was -5.1%; for `Cn1ccnc1CN1CCN(Cc2cc(-c3ccccc3)no2)CC1`, -15.5%; for `Cc1ccc(OCCN(C)Cc2cscn2)cc1`, 0.51%. For `CCc1cnc(CN(C)C2CCN(CCc3ccccn3)C2)o1` (stereo not drawn) the value was -14.2%; for `CC(C)OCc1ncn2c1CN(CCO)CCC2`, 8.37%; for `Cc1cc(NS(=O)(=O)c2cccs2)ccc1-n1cccc1C(=O)O`, -2.68%. Turning to `COc1cccc(CN(C)C(=O)CN2CCN(c3nccs3)CC2)c1`, the cytotoxicity at 10 µM is -3.98%. To `COC(=O)c1oc(CNC(C)(C)c2ccc3c(c2)OCO3)cc1C` belongs 4.47%; to `CNc1cc(N2CCCC2CNCc2csc(C(C)C)n2)ncn1` (stereo not drawn), -14.9%; to `Cc1cnn(CC2CCCN2c2ncnc3sccc23)c1` (stereo not drawn), 44.4%. To `COc1ccccc1OCc1cc(C(=O)N2CCN(C(C)=O)CC2)n[nH]1` belongs -2.59%. To `CN(C)S(=O)(=O)c1ccc(CNc2ccc(Cl)cn2)cc1` belongs 7.25%. In the case of `COc1ccc(CNC2CCc3ncnn3C2)cc1OCC1CC1` (stereo not drawn), the cytotoxicity at 10 µM is -8.74%. On to `O=C(Nc1cnn(CCN2CCOCC2)c1)c1ccccc1O`, for which the cytotoxicity at 10 µM was -3.38%. For `COc1cccc(-c2cc(C(=O)Nc3nc[nH]n3)[nH]n2)c1` the value was -5.51%.

As to `O=C(CNC(=O)Nc1cccc(Cl)c1SC(F)F)NC1CC1`, the cytotoxicity at 10 µM worked out at 0.797%.

In the case of `CCn1cnnc1C1CCN(C(=O)c2cc(C)c(C)s2)CC1`, the cytotoxicity at 10 µM is -26.9%.

Take `Cc1nnsc1C(=O)NCCNS(=O)(=O)c1cccs1`: the cytotoxicity at 10 µM turned out to be 4.29%.

For the compound `O=C(CNC(=O)c1cc(Cl)ccn1)Nc1nccs1`, the cytotoxicity at 10 µM is -1.87%. To `Cn1cc(C[C@H]2[C@@H](O)CCN2C(=O)C2CCC2)cn1` belongs -7.44%; to `CC(C)C(=O)NCc1ccc(N(C)C)cc1`, -18.1%. For `Cn1ccc(CN2CCC(c3ccccc3)CC2)cc1=O`, the cytotoxicity at 10 µM is -6.46%. To `CN(C)C(=O)NCc1nnn2c1CN(CC1CCOCC1)CCC2` belongs -128%.

Turning to `COc1cccc(CNC(C)c2ccc(-n3ccnc3)cc2)c1OC` (stereo not drawn), the cytotoxicity at 10 µM was -35.1%.

Turning to `CS(=O)(=O)NCC1CCCCN1C(=O)Nc1cccnc1N1CCCC1` (stereo not drawn), the cytotoxicity at 10 µM is -3.45%. `Cc1nccc(CNC(=O)NC(c2ncc(C)s2)C2CC2)n1` (stereo not drawn): the cytotoxicity at 10 µM is -0.898%.

Turning to `Cn1nc2c(cc1=O)CN(Cc1nnc(C3CC3)o1)CC2`, the cytotoxicity at 10 µM came to 4.28%. For `CN(Cc1cc(Cl)ccc1Cl)Cc1ncnn1C` the value was -0.943%.

`NC(=O)c1cc2c(nc1-c1ccc3c(c1)OCCO3)CCC2`: the cytotoxicity at 10 µM is -1.88%. For `Cc1c(CN2CCCCC2)c(O)n(CCCO)c(=O)c1C#N` the value was -5.03%; for `CCNC(=O)NC[C@H]1C[C@@H]2CCN1C[C@@H]2c1cc(-c2cccs2)nn1C`, -5.72%; for `CC(c1ccc(F)c(F)c1)N(C)CCS(=O)(=O)CCC(N)=O` (stereo not drawn), -52.2%.

For the compound `CCCS(=O)(=O)N1CCC2(CC1)CC(=O)N(Cc1cc(F)cc(F)c1)C2`, the cytotoxicity at 10 µM was determined as 8.78%. To `CN(Cc1ccc(CCC(C)(C)O)cc1)Cc1cccnc1` belongs 15%.

`CCn1nc(C)c(NC(=O)CN(C)C(C)c2nccs2)c1C` (stereo not drawn): the cytotoxicity at 10 µM is -143%. To `O=C(CN1C=Nc2ccccc2S1(=O)=O)NCc1ccccc1` belongs -3.95%; to `CC(C)CN1CC2(CCN(C(=O)C(O)c3ccccc3Cl)CC2)CC1=O` (stereo not drawn), 6.89%; to `Cc1nnc([C@@H]2CC[C@@H]3[C@@H](CCN3S(C)(=O)=O)O2)o1`, -79.1%. To `Cn1c(SCC(O)COCc2ccccc2Cl)nnc1C1CC1` (stereo not drawn) belongs -2.24%; to `CS(=O)(=O)NC1CCN(C(=O)NCC2CCCO2)CC1` (stereo not drawn), -1.9%; to `CCC(O)c1nc2c([nH]1)CC(C)(C)CNC2=O` (stereo not drawn), 9.55%.

For the compound `O=C(c1ccco1)N1CCCC(c2cc(C(F)(F)F)[nH]n2)C1` (stereo not drawn), the cytotoxicity at 10 µM is -16.1%. To `COCCO[C@H]1CCN(c2cc(OC)ncn2)[C@H]1Cc1cccnc1` belongs -140%; to `Cc1cc(C(=O)OCC2CCCN2C(N)=O)c(C)o1` (stereo not drawn), 6.72%. For `O=C(CCO)N1CCC2(CCc3ccc(-c4ccoc4)cc32)CC1` the value was 16.1%; for `COCCN(C)CC1CCCN1S(=O)(=O)c1cccc(F)c1F` (stereo not drawn), 4.93%; for `O=C(Nc1ccc(Cl)cn1)c1nn(C2CCS(=O)(=O)C2)c2c1CCCC2` (stereo not drawn), 1.61%.

Take `COCc1nc(CN2CC(=O)N(C)c3ccccc3C2=O)no1`: the cytotoxicity at 10 µM is -6.03%.

As for `CN1CCc2[nH]cnc2C12CCN(C(=O)c1noc3c1CCCC3)CC2`, the cytotoxicity at 10 µM came out at 8.71%. For `COc1c(C2CCCN2C(=O)c2csc(C3CC3)n2)c(C)nn1C` (stereo not drawn) the value was 4.53%.

As for `COc1ccccc1CN(Cc1nc(CC(C)C)no1)C1CC1`, the cytotoxicity at 10 µM is 4.93%. To `COCCNc1ccc(CC2CCCN(c3ncccn3)C2)nn1` (stereo not drawn) belongs 3.81%; to `CN1C[C@@H](n2cnc(-c3ccccc3)c2-c2nccn2C)C[C@H]1C(=O)O`, -0.338%. To `COC(=O)N1CCCC(C(=O)N2CCCCC2)C1` (stereo not drawn) belongs -8.58%; to `Cc1nc(CN2CCN(C(=O)Cc3cccc(Cl)c3)CC2)no1`, -4.76%; to `COc1ccccc1NC(=O)c1cnc(C2CCN(C(C)=O)C2)nc1C` (stereo not drawn), 6.42%. For `Cc1nc(CN2CCC(CNC(=O)Nc3ccccn3)CC2)oc1C` the value was -3.5%. For the compound `Cc1ccccc1CS(=O)(=O)CC(=O)NCc1ccccc1F`, the cytotoxicity at 10 µM is -6%. For `CCN(C(=O)c1nc2c(s1)CCCN2c1ccc(C)nn1)C(C)C` the value was 3.86%; for `CC(C)c1noc(CCC(=O)NC(C)c2nnc3n2CCC3)n1` (stereo not drawn), 2.59%; for `Cc1ccc(NC2CCN(C(=O)CCOCC(F)(F)F)CC2)nn1`, -2.78%. To `COc1cccc(CN(C)Cc2[nH]c3ccccc3c2C)c1O` belongs 3.38%; to `Cc1ccc(N2CCN(c3ccccc3C)CC2C)nn1` (stereo not drawn), 13.2%; to `CCc1oc(C(=O)NCCc2cc(O)nc(C)n2)cc1CN1CCCC1`, 13.1%. For `CC(C)Oc1ncccc1CNC(=O)N1CCC(C(N)=O)C1` (stereo not drawn) the value was -6.08%; for `CCCNC(c1cccnc1)c1ccc(F)cc1F` (stereo not drawn), -2%; for `CCCc1cc(NCc2nc(COC)no2)n2nccc2n1`, -0.916%. With `Cc1ccc(S(=O)(=O)N2CCCCC(N3CCN(C)CC3)C2)cc1F` (stereo not drawn), the cytotoxicity at 10 µM was 6.24%.

With `CCc1nnc(CN(CC)C(=O)C2CC(=O)N(CC)C2)o1` (stereo not drawn), the cytotoxicity at 10 µM amounted to 1.97%. Regarding `Cc1nc(C)c(C)c(N2CCC(NCCOc3ccccc3)CC2)n1`, the cytotoxicity at 10 µM is -1.45%. To `CC(CCN1CCC(n2cc(CCO)nn2)CC1)c1ccccc1` (stereo not drawn) belongs 3.23%.

For `CCCc1nc(N(C)CCN2CCCCCC2)c2cnn(C)c2n1`, the cytotoxicity at 10 µM turned out to be 3.22%. To `Cc1noc(C)c1C(=O)N1CC[C@H]2C[C@@H](c3nccs3)O[C@@H]2C1` belongs -1.62%.

For the compound `CS(=O)(=O)Cc1ccc(Cl)cc1NCc1cccc(F)c1F`, the cytotoxicity at 10 µM came out at 9.2%. For the compound `Cc1c(NCCCOc2cccc(C#N)c2)cccc1C(N)=O`, the cytotoxicity at 10 µM is -0.572%. For `Cn1ccnc1CNC(=O)N(CCCO)C1CCc2ccccc21` (stereo not drawn) the value was -11.6%.
